Results on 36 compounds are retold here after ChEMBL document CHEMBL1641479, “2-Substituted (S)-2-(3,3-dimethyl-1-oxo-10,10a-dihydroimidazo[1,5-b]isoquinolin-2(1H,3H,5H)-yl)acetic acids: Conformational prediction, synthesis, anti-thrombotic and vasodilative evaluation” (Bioorg Med Chem, 2011).

What is called inhibition is the percentage by which the read-out fell short of the control. In general, IC50 refers to the concentration at which inhibition is half-maximal.

Test [1] deals with Rattus norvegicus. Description: Antithrombotic activity in Wistar rat assessed as thrombus weight at 15 umol/kg, iv (reference value: 28.54 +/- 2.62 mg). The format is functional.
A short description of test [2]: Antiplatelet activity against pig platelet assessed as inhibition of ADP-induced platelet aggregation at 10 uM by spectrophotometry. Format: functional. The conditions noted are these: Sus scrofa. Put shortly: (§1)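 Pig blood (six pigs) spun 1000 rpm 10 min for PRP, then 1500 rpm 10 min for PPP; PRP adjusted to 2×10^8 platelets/mL with autologous PPP. Compound (final 100 µM to 1 nM, diluted in NS from DMSO/NS stock) or NS added, then inducer at final PAF 0.1 µM, ADP 10 µM, AA 350 µM or thrombin 0.1 U/mL.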

The nature of test [3]: Antiplatelet activity against pig platelet assessed as inhibition of arachidonic acid-induced platelet aggregation at 10 uM by spectrophotometry. The format is functional. Particulars: Sus scrofa. Put shortly: as §1
Test [4] in a line: Antiplatelet activity against pig platelet assessed as inhibition of PAF-induced platelet aggregation at 10 uM by spectrophotometry. Format: functional. Particulars: Sus scrofa. Put shortly:
as §1

A short description of test [5]: Antiplatelet activity against pig platelet assessed as inhibition of thrombin-induced platelet aggregation at 10 uM by spectrophotometry. The format is functional. The conditions noted are these: Sus scrofa. The procedure, abridged: as §1
For another test, the system named is Aorta. Put plainly: Inhibition of noradrenaline-induced contraction in Wistar rat thoracic aortic ring assessed as vasorelaxant activity at 300 uM treated after noradrenaline challenge. The format is functional. Details: scale not given: the % may be the effect or the level left. Put shortly: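 Male Wistar rats, 250–300 g, were decapitated and aortic strips were mounted in 37 °C Krebs solution (pH 7.4) gassed with 95% O2/5% CO2, connected to a tension transducer. Strips were contracted with 59 µM noradrenaline, washed, stabilised 30 min, then re-contracted with 59 µM noradrenaline. At peak contraction, compound in ethanol or ethanol alone was added and relaxation was recorded.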

In test [6] the test system is Rattus norvegicus. Description: Antithrombotic activity in Wistar rat assessed as thrombus weight at 15 umol/kg, iv (reference value: 25.99 +/- 2.41 mg). The format is functional.
A short description of test [7]: Antiplatelet activity against pig platelet assessed as inhibition of ADP-induced platelet aggregation by spectrophotometry. The format is functional, cell-based. Particulars: Sus scrofa. Put shortly: as §1
Test [8] is described as follows: Antiplatelet activity against pig platelet assessed as inhibition of arachidonic acid-induced platelet aggregation by spectrophotometry. Format: functional, cell-based. Particulars: Sus scrofa. The procedure, abridged:
as §1

Test [9] in a line: Antiplatelet activity against pig platelet assessed as inhibition of PAF-induced platelet aggregation by spectrophotometry. Format: functional, cell-based. Particulars: Sus scrofa. Put shortly:
as §1

The nature of test [10]: Antiplatelet activity against pig platelet assessed as inhibition of thrombin-induced platelet aggregation by spectrophotometry. The format is functional, cell-based. Particulars: Sus scrofa. Put shortly: as §1

Square brackets hold non-standard residues; d marks the D form. Peptide text beside a SMILES is read from it. Tic = O=C(O)[C@@H]1Cc2ccccc2CN1

As for `NC(=O)C[C@H](NC(=O)[C@@H]1Cc2ccccc2CN1)C(=O)O` (H-[Tic]-Asn-OH), the Activity with Rattus norvegicus [1] came out at 20.24 mg.

Consider `COC(=O)[C@H](CCCCNC(=O)OCc1ccccc1)N1C(=O)[C@@H]2Cc3ccccc3CN2C1(C)C`, for which the inhibition at 10 µM in test [2] stood at 20.9%; in [3], 33.7%; in test [4], 11.2%; in test [5], 18.4%. The Activity in the test with Aorta amounted to 68.21%; with Rattus norvegicus [6], 17.14 mg.

Regarding `O=C(O)[C@H](Cc1ccccc1)NC(=O)[C@@H]1Cc2ccccc2CN1` (H-[Tic]-Phe-OH), the Activity in the test on Rattus norvegicus [1] came out at 19.11 mg.

Consider `O=C(O)[C@@H](NC(=O)[C@@H]1Cc2ccccc2CN1)NC1CCC1`, for which the IC50 was found to be 364 nM in test [7], 103 nM in test [8], 1400 nM in [9] and 185 nM in [10]. Besides, in the test with Rattus norvegicus [1], the Activity is 20.25 mg.

`CCC(C)[C@@H](C(=O)OC)N1C(=O)[C@@H]2Cc3ccccc3CN2C1(C)C` (some centres undefined): the inhibition at 10 µM in test [2] was found to be 48.2%; in test [3], 49.4%; in test [4], 51.3%; in test [5], 60.9%. Further, the Activity worked out at 99% in the test with Aorta and 13.32 mg in the test on Rattus norvegicus [6].

Regarding `COC(=O)[C@H](C(C)C)N1C(=O)[C@@H]2Cc3ccccc3CN2C1(C)C`, the inhibition at 10 µM amounted to 35% in [2], 32.4% in test [3], 34.6% in [4] and 30.9% in [5]. Also, the Activity with Aorta stood at 54.99%; in the test on Rattus norvegicus [6] it was 15.66 mg.

As to `COC(=O)CN1C(=O)[C@@H]2Cc3ccccc3CN2C1(C)C`, the inhibition at 10 µM in [2] worked out at 66.1%; in [3] it was 58.9%; in test [4] it was 44.5%; in test [5], 10.9%. The Activity with Aorta stood at 75.35%; in the test on Rattus norvegicus [6], 15.21 mg.

`CCC(C)[C@H](NC(=O)[C@@H]1Cc2ccccc2CN1)C(=O)O` (single isomer, unassigned): the Activity in the test on Rattus norvegicus [1] stood at 20.03 mg.

As for `CSCC[C@H](NC(=O)[C@@H]1Cc2ccccc2CN1)C(=O)O` (H-[Tic]-Met-OH), in the test with Rattus norvegicus [1], the Activity is listed as 21.74 mg.

As to `COC(=O)[C@H](CC(C)C)N1C(=O)[C@@H]2Cc3ccccc3CN2C1(C)C`, the inhibition at 10 µM in test [2] amounted to 31.4%; in [3] it was 37.5%; in [4] it was 29.2%; in [5] it was 38.3%. Further, the Activity in the test on Aorta turned out to be 74.68%; in the test on Rattus norvegicus [6], 14.1 mg.

With `COC(=O)[C@H](CCSC)N1C(=O)[C@@H]2Cc3ccccc3CN2C1(C)C`, the inhibition at 10 µM in test [2] came out at 34%; in test [3], 30.1%; in test [4], 31.9%; in test [5] it was 36.8%. The Activity amounted to 43.06% with Aorta and 20.11 mg with Rattus norvegicus [6].

For the compound `C[C@H](NC(=O)[C@@H]1Cc2ccccc2CN1)C(=O)O` (H-[Tic]-Ala-OH), the Activity with Rattus norvegicus [1] is reported as 21.4 mg.

Turning to `COC(=O)[C@H](Cc1ccccc1)N1C(=O)[C@@H]2Cc3ccccc3CN2C1(C)C`, the inhibition at 10 µM in test [2] worked out at 44.5%; in test [3], 46.8%; in [4], 56.3%; in [5], 57.8%. Also, the figures for the Activity in the test with Aorta and with Rattus norvegicus [6] were 32.18% and 20.62 mg, respectively.

With `COC(=O)[C@H](C(C)O)N1C(=O)[C@@H]2Cc3ccccc3CN2C1(C)C` (some centres undefined), the inhibition at 10 µM in test [2] worked out at 46.3%; in test [3] it was 45%; in test [4] it was 59.9%; in test [5], 57.2%. Also, the Activity in the test on Aorta is 35.21%; in the test with Rattus norvegicus [6], 20.01 mg.

Regarding `C[C@@H](O)[C@H](NC(=O)[C@@H]1Cc2ccccc2CN1)C(=O)O` (H-[Tic]-Thr-OH), in the test with Rattus norvegicus [1], the Activity amounted to 21.25 mg.

For `O=C(O)[C@H](CS)NC(=O)[C@@H]1Cc2ccccc2CN1` (H-[Tic]-Cys-OH), the Activity in the test on Rattus norvegicus [1] was found to be 20.91 mg.

As to `O=C(O)CNC(=O)[C@@H]1Cc2ccccc2CN1` (H-[Tic]-Gly-OH), the Activity in the test on Rattus norvegicus [1] was 20.24 mg.

With `O=C(O)C[C@H](NC(=O)[C@@H]1Cc2ccccc2CN1)C(=O)O` (H-[Tic]-Asp-OH), the Activity in the test with Rattus norvegicus [1] was found to be 21.67 mg.

`COC(=O)CC[C@@H](C(=O)OC)N1C(=O)[C@@H]2Cc3ccccc3CN2C1(C)C`: the inhibition at 10 µM in [2] came out at 22.5%; in [3] it was 37.4%; in test [4] it was 45.2%; in test [5], 28%. In addition, the results for the Activity with Aorta and with Rattus norvegicus [6] were 42.48% and 19.9 mg, respectively.

Take `NC(=O)CC[C@H](NC(=O)[C@@H]1Cc2ccccc2CN1)C(=O)O` (H-[Tic]-Gln-OH): in the test with Rattus norvegicus [1], the Activity is reported as 22.08 mg.

As for `COC(=O)[C@H](CCCNC(=N)N[N+](=O)[O-])N1C(=O)[C@@H]2Cc3ccccc3CN2C1(C)C`, the inhibition at 10 µM in [2] is 58.4%; in test [3] it was 30.6%; in [4], 65.3%; in test [5] it was 31.4%. Besides, the values for the Activity in the test on Aorta and in the test with Rattus norvegicus [6] were 6.78% and 23.61 mg, respectively.

On to `COC(=O)[C@H](CCC(N)=O)N1C(=O)[C@@H]2Cc3ccccc3CN2C1(C)C`, for which the inhibition at 10 µM in test [2] is 31.8%; in test [3], 48.1%; in [4], 25.9%; in test [5], 69%. In addition, the Activity in the test on Aorta is 38.61%; in the test on Rattus norvegicus [6] it was 22.7 mg.

As to `COC(=O)[C@H](C)N1C(=O)[C@@H]2Cc3ccccc3CN2C1(C)C`, the inhibition at 10 µM in test [2] is 10.2%; in test [3], 40.5%; in test [4] it was 46.3%; in [5], 11.7%. Further, the Activity in the test on Aorta is listed as 34.1%; in the test on Rattus norvegicus [6], 22.51 mg.

Regarding `CC(C)C[C@H](NC(=O)[C@@H]1Cc2ccccc2CN1)C(=O)O` (H-[Tic]-Leu-OH), the Activity in the test on Rattus norvegicus [1] is on record as 20.23 mg.

For the compound `COC(=O)[C@H](CC(N)=O)N1C(=O)[C@@H]2Cc3ccccc3CN2C1(C)C`, the inhibition at 10 µM in [2] turned out to be 33.9%; in [3], 30.1%; in test [4], 25.8%; in [5], 19.8%. For the same compound, the Activity is listed as 47.89% in the test on Aorta and 19.54 mg in the test on Rattus norvegicus [6].

On to `COC(=O)[C@H](Cc1ccc(O)cc1)N1C(=O)[C@@H]2Cc3ccccc3CN2C1(C)C`, for which the inhibition at 10 µM in test [2] amounted to 53.1%; in test [3] it was 52.2%; in test [4], 59%; in test [5] it was 25.3%. In addition, the Activity is given as 15.56% in the test with Aorta and 23.71 mg in the test on Rattus norvegicus [6].

For `O=C(O)[C@H](Cc1cc2ccccc2[nH]1)NC(=O)[C@@H]1Cc2ccccc2CN1`, the IC50 was 120 nM in test [7], 374 nM in test [8], 668 nM in [9] and 234 nM in [10]. The Activity with Rattus norvegicus [1] was found to be 21.3 mg.

With `NCCCC[C@H](NC(=O)[C@@H]1Cc2ccccc2CN1)C(=O)O` (H-[Tic]-Lys-OH), the Activity in the test with Rattus norvegicus [1] was 21.28 mg.

On to `O=C(O)[C@H](Cc1c[nH]cn1)NC(=O)[C@@H]1Cc2ccccc2CN1` (H-[Tic]-His-OH), for which the Activity in the test with Rattus norvegicus [1] was found to be 20.86 mg.

Take `COC(=O)[C@H](CS)N1C(=O)[C@@H]2Cc3ccccc3CN2C1(C)C`: the inhibition at 10 µM in [2] was 68.9%; in test [3], 60.7%; in test [4], 53.7%; in [5], 30.8%. Moreover, the Activity is 96.3% with Aorta and 12.9 mg with Rattus norvegicus [6].

On to `COC(=O)C[C@@H](C(=O)OC)N1C(=O)[C@@H]2Cc3ccccc3CN2C1(C)C`, for which the inhibition at 10 µM in test [2] is 24.6%; in test [3] it was 57.7%; in [4], 18.6%; in test [5] it was 60.1%. Moreover, the Activity in the test with Aorta was found to be 64.09%; with Rattus norvegicus [6] it was 18.2 mg.

Regarding `CC(C)[C@H](NC(=O)[C@@H]1Cc2ccccc2CN1)C(=O)O` (H-[Tic]-Val-OH), the Activity in the test with Rattus norvegicus [1] was 19.2 mg.

Consider `N=C(N)NCCC[C@H](NC(=O)[C@@H]1Cc2ccccc2CN1)C(=O)O` (H-[Tic]-Arg-OH), for which the Activity with Rattus norvegicus [1] is given as 18.73 mg.

Turning to `O=C(O)[C@H](CO)NC(=O)[C@@H]1Cc2ccccc2CN1` (H-[Tic]-Ser-OH), the Activity with Rattus norvegicus [1] is 23.58 mg.

Regarding `O=C(O)[C@H](Cc1ccc(O)cc1)NC(=O)[C@@H]1Cc2ccccc2CN1` (H-[Tic]-Tyr-OH), in the test with Rattus norvegicus [1], the Activity turned out to be 19.31 mg.

`O=C(O)CC[C@H](NC(=O)[C@@H]1Cc2ccccc2CN1)C(=O)O` (H-[Tic]-Glu-OH): the Activity with Rattus norvegicus [1] is 19.69 mg.
